# Laboratory results published in ChEMBL document CHEMBL4689842, “EUbOPEN Chemogenomics Library wave 1” (2021).
# Test system: U2OS
# Experiment: Multiplex assay against U2OS
# Assay type: toxicity, cell-based
# Conditions: human
# In short: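 Phenotypes for tubulin, mitochondrial mass and membrane permeability are expressed as per cents of healthy-nucleus cells. Cells were stained live at seeding with Hoechst33342, BioTracker Green Microtubule Cytoskeleton Dye, MitoTracker Red and Annexin V Alexa Fluor 680, then imaged after compound addition on a CQ1 microscope at 37°C and 5% CO2. Machine-learning gating in CellPathfinder separated Hoechst high-intensity objects from normal cells, divided normal cells by nuclear state (healthy, pyknosed, fragmented) and divided pyknosed cells into mitotic or apoptotic.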
# [1] = 12 h, 1 µM, compound concentration 1 uM, replicate 1
# [2] = 12 h, 1 µM, compound concentration 1 uM, replicate 2
# [3] = 12 h, 10 µM, compound concentration 10 uM, replicate 1
# [4] = 12 h, 10 µM, compound concentration 10 uM, replicate 2
# [5] = 24 h, 1 µM, compound concentration 1 uM, replicate 1
# [6] = 24 h, 1 µM, compound concentration 1 uM, replicate 2
# [7] = 24 h, 10 µM, compound concentration 10 uM, replicate 1
# [8] = 24 h, 10 µM, compound concentration 10 uM, replicate 2
# [9] = 48 h, 1 µM, compound concentration 1 uM, replicate 1
# [10] = 48 h, 1 µM, compound concentration 1 uM, replicate 2
# [11] = 48 h, 10 µM, compound concentration 10 uM, replicate 1
# [12] = 48 h, 10 µM, compound concentration 10 uM, replicate 2
smiles,measurement,setting,value
Cc1csc2c(N[C@@H](C)CN3CCN(S(=O)(=O)c4ccc(Cl)c(Cl)c4)CC3)ncnc12,Population Apoptotic (%),[1],70%
same,Population Fragmented Nuclei (%),[1],14%
same,Population Healthy Nuclei (%),[1],66%
same,Population Hoechst High Intensity Objects (%),[1],8%
same,Population Membrane Permeable-Phenotype (%),[1],4%
same,Population Mitochondria Different-Phenotype (%),[1],31%
same,Population Mitotic Cells (%),[1],30%
same,Population Normal (%),[1],91%
same,Population Pyknosed Nuclei (%),[1],19%
same,Population Tubulin-Different-Phenotype (%),[1],50%
same,Total Cell Count,[1],158
same,Population Apoptotic (%),[2],16%
same,Population Fragmented Nuclei (%),[2],5%
same,Population Healthy Nuclei (%),[2],84%
same,Population Hoechst High Intensity Objects (%),[2],5%
same,Population Membrane Permeable-Phenotype (%),[2],6%
same,Population Mitochondria Different-Phenotype (%),[2],33%
same,Population Mitotic Cells (%),[2],83%
same,Population Normal (%),[2],95%
same,Population Pyknosed Nuclei (%),[2],10%
same,Population Tubulin-Different-Phenotype (%),[2],47%
same,Total Cell Count,[2],48
same,Population Apoptotic (%),[3],53%
same,Population Fragmented Nuclei (%),[3],15%
same,Population Healthy Nuclei (%),[3],57%
same,Population Hoechst High Intensity Objects (%),[3],9%
same,Population Membrane Permeable-Phenotype (%),[3],55%
same,Population Mitochondria Different-Phenotype (%),[3],100%
same,Population Mitotic Cells (%),[3],46%
same,Population Normal (%),[3],90%
same,Population Pyknosed Nuclei (%),[3],27%
same,Population Tubulin-Different-Phenotype (%),[3],100%
same,Total Cell Count,[3],114
same,Population Apoptotic (%),[4],75%
same,Population Fragmented Nuclei (%),[4],12%
same,Population Healthy Nuclei (%),[4],67%
same,Population Hoechst High Intensity Objects (%),[4],4%
same,Population Membrane Permeable-Phenotype (%),[4],56%
same,Population Mitochondria Different-Phenotype (%),[4],98%
same,Population Mitotic Cells (%),[4],25%
same,Population Normal (%),[4],95%
same,Population Pyknosed Nuclei (%),[4],19%
same,Population Tubulin-Different-Phenotype (%),[4],98%
same,Total Cell Count,[4],60
same,Population Apoptotic (%),[5],73%
same,Population Fragmented Nuclei (%),[5],7%
same,Population Healthy Nuclei (%),[5],78%
same,Population Hoechst High Intensity Objects (%),[5],8%
same,Population Membrane Permeable-Phenotype (%),[5],10%
same,Population Mitochondria Different-Phenotype (%),[5],27%
same,Population Mitotic Cells (%),[5],26%
same,Population Normal (%),[5],91%
same,Population Pyknosed Nuclei (%),[5],13%
same,Population Tubulin-Different-Phenotype (%),[5],45%
same,Total Cell Count,[5],175
same,Population Apoptotic (%),[6],60%
same,Population Fragmented Nuclei (%),[6],11%
same,Population Healthy Nuclei (%),[6],73%
same,Population Hoechst High Intensity Objects (%),[6],4%
same,Population Membrane Permeable-Phenotype (%),[6],11%
same,Population Mitochondria Different-Phenotype (%),[6],25%
same,Population Mitotic Cells (%),[6],40%
same,Population Normal (%),[6],95%
same,Population Pyknosed Nuclei (%),[6],14%
same,Population Tubulin-Different-Phenotype (%),[6],23%
same,Total Cell Count,[6],64
same,Population Apoptotic (%),[7],95%
same,Population Fragmented Nuclei (%),[7],18%
same,Population Healthy Nuclei (%),[7],44%
same,Population Hoechst High Intensity Objects (%),[7],5%
same,Population Membrane Permeable-Phenotype (%),[7],75%
same,Population Mitochondria Different-Phenotype (%),[7],100%
same,Population Mitotic Cells (%),[7],4%
same,Population Normal (%),[7],94%
same,Population Pyknosed Nuclei (%),[7],36%
same,Population Tubulin-Different-Phenotype (%),[7],100%
same,Total Cell Count,[7],119
same,Population Apoptotic (%),[8],80%
same,Population Fragmented Nuclei (%),[8],15%
same,Population Healthy Nuclei (%),[8],57%
same,Population Hoechst High Intensity Objects (%),[8],4%
same,Population Membrane Permeable-Phenotype (%),[8],80%
same,Population Mitochondria Different-Phenotype (%),[8],97%
same,Population Mitotic Cells (%),[8],19%
same,Population Normal (%),[8],95%
same,Population Pyknosed Nuclei (%),[8],26%
same,Population Tubulin-Different-Phenotype (%),[8],97%
same,Total Cell Count,[8],72
same,Population Apoptotic (%),[9],77%
same,Population Fragmented Nuclei (%),[9],8%
same,Population Healthy Nuclei (%),[9],79%
same,Population Hoechst High Intensity Objects (%),[9],3%
same,Population Membrane Permeable-Phenotype (%),[9],8%
same,Population Mitochondria Different-Phenotype (%),[9],16%
same,Population Mitotic Cells (%),[9],22%
same,Population Normal (%),[9],96%
same,Population Pyknosed Nuclei (%),[9],11%
same,Population Tubulin-Different-Phenotype (%),[9],30%
same,Total Cell Count,[9],243
same,Population Apoptotic (%),[10],25%
same,Population Fragmented Nuclei (%),[10],12%
same,Population Healthy Nuclei (%),[10],82%
same,Population Hoechst High Intensity Objects (%),[10],4%
same,Population Mitochondria Different-Phenotype (%),[10],12%
same,Population Mitotic Cells (%),[10],75%
same,Population Normal (%),[10],95%
same,Population Pyknosed Nuclei (%),[10],4%
same,Population Tubulin-Different-Phenotype (%),[10],20%
same,Total Cell Count,[10],89
same,Population Apoptotic (%),[11],87%
same,Population Fragmented Nuclei (%),[11],25%
same,Population Healthy Nuclei (%),[11],30%
same,Population Hoechst High Intensity Objects (%),[11],8%
same,Population Membrane Permeable-Phenotype (%),[11],78%
same,Population Mitochondria Different-Phenotype (%),[11],96%
same,Population Mitotic Cells (%),[11],12%
same,Population Normal (%),[11],91%
same,Population Pyknosed Nuclei (%),[11],43%
same,Population Tubulin-Different-Phenotype (%),[11],100%
same,Total Cell Count,[11],159
same,Population Apoptotic (%),[12],92%
same,Population Fragmented Nuclei (%),[12],15%
same,Population Healthy Nuclei (%),[12],50%
same,Population Hoechst High Intensity Objects (%),[12],7%
same,Population Membrane Permeable-Phenotype (%),[12],84%
same,Population Mitochondria Different-Phenotype (%),[12],97%
same,Population Mitotic Cells (%),[12],7%
same,Population Normal (%),[12],92%
same,Population Pyknosed Nuclei (%),[12],34%
same,Population Tubulin-Different-Phenotype (%),[12],97%
same,Total Cell Count,[12],91
CN(C)C(=O)/C(C#N)=C/c1ccc(-c2nc3cnc4[nH]ccc4c3n2C2CCCCC2)o1,Population Apoptotic (%),[1],60%
same,Population Fragmented Nuclei (%),[1],17%
same,Population Healthy Nuclei (%),[1],69%
same,Population Hoechst High Intensity Objects (%),[1],8%
same,Population Membrane Permeable-Phenotype (%),[1],5%
same,Population Mitochondria Different-Phenotype (%),[1],14%
same,Population Mitotic Cells (%),[1],40%
same,Population Normal (%),[1],91%
same,Population Pyknosed Nuclei (%),[1],13%
same,Population Tubulin-Different-Phenotype (%),[1],8%
same,Total Cell Count,[1],122
same,Population Apoptotic (%),[2],57%
same,Population Fragmented Nuclei (%),[2],4%
same,Population Healthy Nuclei (%),[2],87%
same,Population Hoechst High Intensity Objects (%),[2],2%
same,Population Membrane Permeable-Phenotype (%),[2],2%
same,Population Mitochondria Different-Phenotype (%),[2],6%
same,Population Mitotic Cells (%),[2],42%
same,Population Normal (%),[2],97%
same,Population Pyknosed Nuclei (%),[2],7%
same,Population Tubulin-Different-Phenotype (%),[2],24%
same,Total Cell Count,[2],75
same,Population Apoptotic (%),[3],19%
same,Population Fragmented Nuclei (%),[3],17%
same,Population Healthy Nuclei (%),[3],56%
same,Population Hoechst High Intensity Objects (%),[3],49%
same,Population Membrane Permeable-Phenotype (%),[3],12%
same,Population Mitochondria Different-Phenotype (%),[3],55%
same,Population Mitotic Cells (%),[3],80%
same,Population Normal (%),[3],50%
same,Population Pyknosed Nuclei (%),[3],25%
same,Population Tubulin-Different-Phenotype (%),[3],75%
same,Total Cell Count,[3],167
same,Population Apoptotic (%),[4],18%
same,Population Fragmented Nuclei (%),[4],20%
same,Population Healthy Nuclei (%),[4],62%
same,Population Hoechst High Intensity Objects (%),[4],54%
same,Population Membrane Permeable-Phenotype (%),[4],13%
same,Population Mitochondria Different-Phenotype (%),[4],63%
same,Population Mitotic Cells (%),[4],81%
same,Population Normal (%),[4],45%
same,Population Pyknosed Nuclei (%),[4],17%
same,Population Tubulin-Different-Phenotype (%),[4],70%
same,Total Cell Count,[4],91
same,Population Apoptotic (%),[5],75%
same,Population Fragmented Nuclei (%),[5],12%
same,Population Healthy Nuclei (%),[5],79%
same,Population Hoechst High Intensity Objects (%),[5],5%
same,Population Membrane Permeable-Phenotype (%),[5],4%
same,Population Mitochondria Different-Phenotype (%),[5],8%
same,Population Mitotic Cells (%),[5],25%
same,Population Normal (%),[5],94%
same,Population Pyknosed Nuclei (%),[5],8%
same,Population Tubulin-Different-Phenotype (%),[5],6%
same,Total Cell Count,[5],133
same,Population Apoptotic (%),[6],54%
same,Population Fragmented Nuclei (%),[6],5%
same,Population Healthy Nuclei (%),[6],84%
same,Population Hoechst High Intensity Objects (%),[6],4%
same,Population Membrane Permeable-Phenotype (%),[6],2%
same,Population Mitochondria Different-Phenotype (%),[6],10%
same,Population Mitotic Cells (%),[6],45%
same,Population Normal (%),[6],95%
same,Population Pyknosed Nuclei (%),[6],9%
same,Population Tubulin-Different-Phenotype (%),[6],36%
same,Total Cell Count,[6],81
same,Population Apoptotic (%),[7],34%
same,Population Fragmented Nuclei (%),[7],17%
same,Population Healthy Nuclei (%),[7],56%
same,Population Hoechst High Intensity Objects (%),[7],44%
same,Population Membrane Permeable-Phenotype (%),[7],15%
same,Population Mitochondria Different-Phenotype (%),[7],45%
same,Population Mitotic Cells (%),[7],65%
same,Population Normal (%),[7],55%
same,Population Pyknosed Nuclei (%),[7],25%
same,Population Tubulin-Different-Phenotype (%),[7],55%
same,Total Cell Count,[7],196
same,Population Apoptotic (%),[8],44%
same,Population Fragmented Nuclei (%),[8],28%
same,Population Healthy Nuclei (%),[8],53%
same,Population Hoechst High Intensity Objects (%),[8],54%
same,Population Membrane Permeable-Phenotype (%),[8],12%
same,Population Mitochondria Different-Phenotype (%),[8],49%
same,Population Mitotic Cells (%),[8],55%
same,Population Normal (%),[8],45%
same,Population Pyknosed Nuclei (%),[8],17%
same,Population Tubulin-Different-Phenotype (%),[8],45%
same,Total Cell Count,[8],125
same,Population Apoptotic (%),[9],55%
same,Population Fragmented Nuclei (%),[9],8%
same,Population Healthy Nuclei (%),[9],85%
same,Population Hoechst High Intensity Objects (%),[9],0%
same,Population Membrane Permeable-Phenotype (%),[9],3%
same,Population Mitochondria Different-Phenotype (%),[9],7%
same,Population Mitotic Cells (%),[9],44%
same,Population Normal (%),[9],99%
same,Population Pyknosed Nuclei (%),[9],6%
same,Population Tubulin-Different-Phenotype (%),[9],10%
same,Total Cell Count,[9],179
same,Population Apoptotic (%),[10],30%
same,Population Fragmented Nuclei (%),[10],4%
same,Population Healthy Nuclei (%),[10],90%
same,Population Hoechst High Intensity Objects (%),[10],1%
same,Population Membrane Permeable-Phenotype (%),[10],1%
same,Population Mitochondria Different-Phenotype (%),[10],15%
same,Population Mitotic Cells (%),[10],70%
same,Population Normal (%),[10],98%
same,Population Pyknosed Nuclei (%),[10],5%
same,Population Tubulin-Different-Phenotype (%),[10],43%
same,Total Cell Count,[10],104
same,Population Apoptotic (%),[11],39%
same,Population Fragmented Nuclei (%),[11],26%
same,Population Healthy Nuclei (%),[11],47%
same,Population Hoechst High Intensity Objects (%),[11],44%
same,Population Membrane Permeable-Phenotype (%),[11],23%
same,Population Mitochondria Different-Phenotype (%),[11],18%
same,Population Mitotic Cells (%),[11],60%
same,Population Normal (%),[11],55%
same,Population Pyknosed Nuclei (%),[11],25%
same,Population Tubulin-Different-Phenotype (%),[11],36%
same,Total Cell Count,[11],279
same,Population Apoptotic (%),[12],63%
same,Population Fragmented Nuclei (%),[12],34%
same,Population Healthy Nuclei (%),[12],49%
same,Population Hoechst High Intensity Objects (%),[12],48%
same,Population Membrane Permeable-Phenotype (%),[12],27%
same,Population Mitochondria Different-Phenotype (%),[12],27%
same,Population Mitotic Cells (%),[12],36%
same,Population Normal (%),[12],51%
same,Population Pyknosed Nuclei (%),[12],16%
same,Population Tubulin-Different-Phenotype (%),[12],31%
same,Total Cell Count,[12],172
